One experiment addresses T1, SIRT1-143CS (Homo sapiens, UniProt Q96EB6, C253S/C268S/C501S/C502S/DEL513-640).
T1 sequence (Q96EB6 with tags, fused parts or gaps C253S/C268S/C501S/C502S/DEL513-640 limits assumed): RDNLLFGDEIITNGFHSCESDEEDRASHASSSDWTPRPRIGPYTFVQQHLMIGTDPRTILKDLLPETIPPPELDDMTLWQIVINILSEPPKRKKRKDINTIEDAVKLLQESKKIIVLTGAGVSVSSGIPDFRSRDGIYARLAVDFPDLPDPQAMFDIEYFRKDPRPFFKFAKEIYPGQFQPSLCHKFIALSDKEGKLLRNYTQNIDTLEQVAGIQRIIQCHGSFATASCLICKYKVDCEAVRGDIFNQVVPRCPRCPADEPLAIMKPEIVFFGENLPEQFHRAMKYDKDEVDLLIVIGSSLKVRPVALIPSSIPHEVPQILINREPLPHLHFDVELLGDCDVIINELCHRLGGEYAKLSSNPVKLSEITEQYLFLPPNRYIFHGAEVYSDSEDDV
The format is biochemical. The following applies: 0.2 mM resveratrol, PBS pH 7.4, 37°C.

The next experiment has as its target p53-AMC peptide. The experiment is described as follows: ITC, resveratrol to p53-AMC peptide. The format is binding. The following applies: 25°C.
The subject of the next experiment is SIRT1-143. The experiment is described as follows: Enzyme-coupled deacetylation assay, SIRT1-143. The following applies: p53-AMC substrate, 0.5 mM resveratrol (Fig. 1B). The format is biochemical, human. Put shortly: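 Purified tag-free SIRT1 fragments (his-sumo tag removed after Ni-IDA, then size exclusion) in the continuous nicotinamidase/glutamate dehydrogenase-coupled assay. NADH oxidation was read at 340 nm using an extinction coefficient of 6.22 mM−1 cm−1. Reactions at 37°C in PBS pH 7.4, started with NAD, with and without resveratrol. Background from no-NAD controls was subtracted.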

The subject of experiment [1] is fluorophore-attached p53 peptides. Particulars: ref Borra et al. 2005; Pacholec et al. 2010; cited from earlier work.
The target in the next experiment is T2, SIRT1 E230K mutant (Homo sapiens, UniProt Q96EB6, C253S/C268S/C501S/C502S/DEL513-640/E230K).
T2 sequence (Q96EB6 with tags, fused parts or gaps E230K/C253S/C268S/C501S/C502S/DEL513-640 limits assumed): T1 sequence (Q96EB6 with tags, fused parts or gaps C253S/C268S/C501S/C502S/DEL513-640 limits assumed) with E88K
As to the kind of experiment: Enzyme-coupled deacetylation assay, SIRT1 E230K. In kind it is biochemical. Particulars: p53-AMC 100 μM, 0.2 mM resveratrol, PBS pH 7.4, 37°C. The method, boiled down: (§1)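 Mutants are made in the SIRT1-143CS background. Continuous coupled assay in PBS pH 7.4: 2 mM NAD, 100 μM p53-AMC, ±0.2 mM resveratrol, 0.2 mM NADH, 3.3 mM α-ketoglutarate, 1 μM PncA, 3 U glutamate dehydrogenase, 1 mM DTT, 2% DMSO. Pre-equilibrated 5–10 min at 37°C without NAD, then started with NAD. A340 followed 15 min, minus no-NAD background. Rate taken from the linear portion, three repeats.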

Experiment [2] addresses T3, SIRT1-143CS (C253S, C268S, C501S, C502S) (Homo sapiens, UniProt Q96EB6, C253S/C268S/C501S/C502S/DEL513-640).
T3 sequence (Q96EB6 with tags, fused parts or gaps C253S/C268S/C501S/C502S/DEL513-640 limits assumed): T1 sequence (Q96EB6 with tags, fused parts or gaps C253S/C268S/C501S/C502S/DEL513-640 limits assumed)
The experiment is described as follows: ITC peptide binding, SIRT1-143CS. Particulars: 25°C, 0.5 mM resveratrol. The method, boiled down: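 p53-AMC peptide ([acR]HK[Kac]-AMC) at 1.5 mM was titrated into 0.1 mM SIRT1 protein at 25°C with 600 rpm stirring. The run used 20 injections, a 0.5 μL first drop that was not used, 2 μL drops thereafter and 2 min intervals. Titrant and protein were both in 20 mM HEPES pH 7.5, 150 mM NaCl, 10% glycerol, with or without 0.5 mM resveratrol. Buffer-only titrant heat was subtracted, and KD came from a one-site fit.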

For the next experiment, the target named is T4, SIRT1 R446A mutant (Homo sapiens, UniProt Q96EB6, C253S/C268S/C501S/C502S/DEL513-640/R446A).
T4 sequence (Q96EB6 with tags, fused parts or gaps C253S/C268S/R446A/C501S/C502S/DEL513-640 limits assumed): T1 sequence (Q96EB6 with tags, fused parts or gaps C253S/C268S/C501S/C502S/DEL513-640 limits assumed) with R304A
The experiment is described as follows: Enzyme-coupled deacetylation assay, SIRT1 R446A. In kind it is biochemical. Particulars: p53-AMC 100 μM, 0.2 mM resveratrol, PBS pH 7.4, 37°C. Put shortly:
as §1

In a further experiment the target is T5, SIRT1 Q222A/N226A mutant (Homo sapiens, UniProt Q96EB6, C253S/C268S/C501S/C502S/DEL513-640/N226A/Q222A).
T5 sequence (Q96EB6 with tags, fused parts or gaps Q222A/N226A/C253S/C268S/C501S/C502S/DEL513-640 limits assumed): T1 sequence (Q96EB6 with tags, fused parts or gaps C253S/C268S/C501S/C502S/DEL513-640 limits assumed) with Q80A, N84A
As to the kind of experiment: Enzyme-coupled deacetylation assay, SIRT1 Q222A/N226A. The format is biochemical. Particulars: p53-AMC 100 μM, 0.2 mM resveratrol, PBS pH 7.4, 37°C. The method, boiled down:
as §1

The subject of the next experiment is SIRT5. Particulars: fluorogenic Fluor-de-Lys (FdL) peptide substrate; ref Gertz et al. 2012; cited from earlier work.
In another experiment the target is T6, SIRT1 E230A mutant (Homo sapiens, UniProt Q96EB6, C253S/C268S/C501S/C502S/DEL513-640/E230A).
T6 sequence (Q96EB6 with tags, fused parts or gaps E230A/C253S/C268S/C501S/C502S/DEL513-640 limits assumed): T1 sequence (Q96EB6 with tags, fused parts or gaps C253S/C268S/C501S/C502S/DEL513-640 limits assumed) with E88A
As to the kind of experiment: Enzyme-coupled deacetylation assay, SIRT1 E230A. In kind it is biochemical. Particulars: p53-AMC 100 μM, 0.2 mM resveratrol, PBS pH 7.4, 37°C. Put shortly: as §1

Experiment [3] addresses SIRT1 NTD (isolated protein domain). As to the kind of experiment: ITC, resveratrol to isolated SIRT1 NTD. The format is binding, human. Particulars: 25°C.
Another experiment deals with SIRT3. The following applies: fluorogenic Fluor-de-Lys (FdL) peptide substrate; ref Gertz et al. 2012; cited from earlier work.

Where a chain is given by its changes, count along the chain named. Entries after “also recorded” stand apart in the source; their conditions may differ.

Take `Oc1ccc(/C=C/c2cc(O)cc(O)c2)cc1` [resveratrol]: at SIRT1-143CS, the “effect of resveratrol on Km for the p53-AMC peptide” value was “significantly lowered the Km value for the p53-AMC peptide; also recorded: lowered the Km value of the fluorogenic peptide”. The “effect of resveratrol on Km for PGC-1α and FOXO3a peptides” value on SIRT1-143CS (native peptides without fluorophore) was “less pronounced”. Moreover, at p53-AMC peptide, the “binding affinity between resveratrol and the p53-AMC peptide” value is recorded as “too weak to be reliably quantitated”. Besides, the “stimulation of deacetylase activity by resveratrol” value in the experiment with SIRT1-143 was “stimulated by resveratrol in a manner similar to that of the full-length protein”. In experiment [1], the “interaction with fluorophore-attached p53 peptides” value is reported as “weakly”. The “stimulatory effect of resveratrol” value at SIRT1 E230K mutant and on SIRT1 E230A mutant was “significantly reduced the stimulatory effect of resveratrol” each time. Moreover, the “effect of resveratrol on binding between SIRT1 and the p53-AMC peptide” value in experiment [2] was “increased the binding between SIRT1 and the p53-AMC peptide”. The “level of resveratrol stimulation” value on SIRT1 R446A mutant was “level of resveratrol stimulation similar to that of the E230K mutant”. Moreover, the “response to the addition of resveratrol” value on SIRT1 Q222A/N226A mutant is “conspicuous level of reduction in response to the addition of resveratrol”. Besides, the “effect on SIRT5 activity” value in the experiment on SIRT5 was “stimulate the activity of SIRT5”. Also, the “binding affinity between resveratrol and the SIRT1 NTD” value in experiment [3] is on record as “too weak to be reliably quantitated”. In the experiment on SIRT3, the “effect on SIRT3 activity” value is recorded as “inhibit SIRT3”.

The values above are taken from article PMC4495401 (Genes & Development, 2015).
